{"data": "Measured values of several laboratories", "target": "Testis-specific serine/threonine-protein kinase 3 (TSSK3, Homo sapiens, UniProt Q96PN8)", "Sequence (Q96PN8 1-268, as in one of the studies)": "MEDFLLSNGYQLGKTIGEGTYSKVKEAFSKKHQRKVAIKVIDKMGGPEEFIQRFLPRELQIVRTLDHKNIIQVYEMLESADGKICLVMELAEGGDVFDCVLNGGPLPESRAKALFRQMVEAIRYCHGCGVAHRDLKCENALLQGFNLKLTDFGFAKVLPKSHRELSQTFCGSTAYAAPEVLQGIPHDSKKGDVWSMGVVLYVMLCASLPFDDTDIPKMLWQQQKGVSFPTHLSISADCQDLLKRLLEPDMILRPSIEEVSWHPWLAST"}
{"SMILES": "O=C(NCC1CCOCC1)c1n[nH]cc1NC(=O)c1c(F)cccc1F", "assay": "binding, competition with immobilised ligand", "conditions": "1 µM", "remaining binding [%]": 100}
{"SMILES": "C=CC(=O)N1CCC(C(=O)NCC(=O)N2CCN(c3nc(-c4cnc(N)nc4C(F)F)nc(N4CCOCC4)n3)CC2)CC1", "assay": "binding, competition with immobilised ligand", "conditions": "1 µM", "remaining binding [%]": 100}
{"SMILES": "Cc1c(NC(=O)c2cc(C(N)=O)nc3cc(F)ccc23)c(C(F)(F)F)nn1Cc1ccc(C(C)(C)C)cc1", "assay": "cell-free assay, competition with immobilised ligand", "conditions": "1 µM", "remaining binding [%]": 100}
{"SMILES": "O=C(c1ccc(Nc2ncc(Cl)c(-c3ccc(Cl)s3)n2)cc1)N1CCC(N2CCCC2)CC1", "assay": "binding, competition with immobilised ligand", "conditions": "1 µM", "remaining binding [%]": 100}
{"SMILES": "CN(c1nccc(-c2cnn3ncccc23)n1)C1CC1", "assay": "binding", "conditions": "1 µM", "remaining binding [%]": 99}
{"SMILES": "O=C(Nc1ccc(Oc2ccc(F)cc2)cc1)N1CCc2ncccc2[C@H]1c1ccc(F)cc1", "assay": "cell-free assay, competition with immobilised ligand", "conditions": "1 µM", "remaining binding [%]": 98}
{"SMILES": "COc1ncc2cc3ccccc3nc2c1C#N", "assay": "cell-free assay, competition with immobilised ligand", "conditions": "5 µM", "remaining binding [%]": 90}
{"SMILES": "C[C@H]1CCN(c2nccc(-c3cnn4ncccc34)n2)C1", "assay": "binding", "conditions": "1 µM", "remaining binding [%]": 92}
{"SMILES": "CNC(=O)[C@@H]1CC[C@@H](n2c(-c3ccc4cnccc4c3)nc3ccc(C(=O)NCc4cccc(C(N)=O)c4)cc32)C1", "assay": "binding, competition with immobilised ligand", "conditions": "1 µM", "remaining binding [%]": 100}
{"SMILES": "C[C@@H](c1ccc(-n2cnc3c(N)ncnc32)cc1)N1CCc2nn(C)c(Cc3ccccc3)c2C1=O", "assay": "binding, competition with immobilised ligand", "conditions": "0.1 µM", "remaining binding [%]": 70}
{"SMILES": "c1cnn2ncc(-c3ccnc(N4CCC45COC5)n3)c2c1", "assay": "binding", "conditions": "1 µM", "remaining binding [%]": 98}
{"SMILES": "Nc1c(C(=O)NCc2ccc(C(=O)NCCCC3CCCCC3)cc2)cnn1-c1ccccc1", "assay": "cell-free assay, competition with immobilised ligand", "conditions": "0.1 µM", "remaining binding [%]": 100}
{"SMILES": "O=C(NCCCN1CCOCC1)c1ccc(Nc2ncc(Cl)c(-c3ccc(Cl)s3)n2)cc1", "assay": "binding, competition with immobilised ligand", "conditions": "1 µM", "remaining binding [%]": 100}
{"SMILES": "CN([C@@H]1CCc2c(CC(=O)O)c3cc(S(C)(=O)=O)ccc3n2C1)S(=O)(=O)c1ccc(F)cc1", "assay": "cell-free assay, competition with immobilised ligand", "conditions": "1 µM", "remaining binding [%]": 100}
{"SMILES": "F[C@@H]1CCN(c2nccc(-c3cnn4ncccc34)n2)C1", "assay": "binding", "conditions": "1 µM", "remaining binding [%]": 100}
{"SMILES": "O=C(c1ccc(Nc2nccc(-c3cc4ccccc4s3)n2)cc1)N1CCC(N2CCCC2)CC1", "assay": "binding, competition with immobilised ligand", "conditions": "1 µM", "remaining binding [%]": 100}
{"SMILES": "N[C@H]1CCN(c2nccc(-c3cnn4ncccc34)n2)C1", "assay": "binding", "conditions": "1 µM", "remaining binding [%]": 88}
{"SMILES": "C[C@@]1(Cc2ccc(C#N)cc2)C(=O)N(c2cc(Cl)cc(Cl)c2)c2ncc(C(=O)NC3(c4nc(C5CCC5)no4)CC3)n21", "assay": "cell-free assay, competition with immobilised ligand", "conditions": "1 µM", "remaining binding [%]": 100}
{"SMILES": "CN(C)c1nccc(-c2cnc3ncccn23)n1", "assay": "binding", "conditions": "1 µM", "remaining binding [%]": 90}
{"SMILES": "CNC(=O)Nc1ccc2c(c1)[C@@]1(CC2)OC(=O)N(CC(=O)N(Cc2ccc(F)cc2)[C@@H](C)C(F)(F)F)C1=O", "assay": "cell-free assay, competition with immobilised ligand", "conditions": "1 µM", "remaining binding [%]": 100}
